Screening data as filed in PubChem BioAssay.
Most compounds without a hit are left out; they make up all but 2.1% or so of the library.
MEKK2mut PB1 HTS = signal of MEK5 binding to mutant human MEKK2 PB1 domain. bead flow cytometry, Alexa488-MEK5 binding to MEKK2 mutant. percent response, % at 10 µM. hit rate 0.35% among 290,000. AID 1530; in the data active = percent response above about 24%, passing the limit was not always enough
STK33 kinase inh = blocks human STK33 kinase activity; Q9BYT3; purified STK33, MBP phosphorylation, ADP-Glo luminescence; inhibition, % at 10 µM; hit rate 0.073% among 320,000; AID 2661;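 active = inhibition at or above 25%, using the most active replicate where run in duplicate; inactive = inhibition below 25%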
GSK3B inh = human GSK3beta kinase inhibition. P49841. GST-GSK3beta kinase, ADP-Glo luminescence, 60 min; stronger effect = lower value. activity score (negative = inhibition), % at 10 µM. hit rate 0.038% among 300,000. AID 2097;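 active = more than half of replicate wells score below -50%, meaning over 50% inhibition versus plate controls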
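test system = GST-tagged human GSK3beta kinase, cell-free | reagent = 25 µM ATP with peptide substrate | dosing = one dose of 10 µM per compound | schedule = 60 min reaction, RT | detection = luminescent ADP-Glo measurement of ADP formed | control set = DMSO neutral wells and GW8510 at 20 µM as positive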
GSK3A inh = blocks human GSK-3 alpha kinase; P49840; ADP-Glo luminescence, 60 min; inhibition, % at 10 µM; hit rate 0.1% among 320,000;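 active = more than half of replicates show inhibition above 20%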;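 note: GST-tagged GSK-3 alpha with peptide substrate and 25 µM ATP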
Target sequence (P49840 whole entry, looked up): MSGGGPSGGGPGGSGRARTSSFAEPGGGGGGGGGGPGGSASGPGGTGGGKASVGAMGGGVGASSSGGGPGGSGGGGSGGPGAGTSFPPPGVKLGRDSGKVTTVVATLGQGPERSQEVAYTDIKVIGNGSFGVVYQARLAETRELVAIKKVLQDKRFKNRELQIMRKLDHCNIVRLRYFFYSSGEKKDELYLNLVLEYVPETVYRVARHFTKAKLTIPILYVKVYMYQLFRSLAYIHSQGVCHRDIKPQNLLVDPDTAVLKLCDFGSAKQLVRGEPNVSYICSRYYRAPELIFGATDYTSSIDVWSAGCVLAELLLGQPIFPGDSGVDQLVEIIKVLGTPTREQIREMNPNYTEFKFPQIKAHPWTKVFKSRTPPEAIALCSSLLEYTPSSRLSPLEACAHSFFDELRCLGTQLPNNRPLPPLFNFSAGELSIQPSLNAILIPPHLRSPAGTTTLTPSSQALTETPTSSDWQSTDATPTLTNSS
MEKK2wt PB1 HTS = raises or lowers MEK5 binding to wildtype human MEKK2 PB1 domain. bead flow cytometry, Alexa488-MEK5 binding to MEKK2 WT; actives lie on both sides. binding response (% of control), % at 10 µM. hit rate 1.1% among 290,000. AID 1531; in the data active = binding response below about 67% or above about 130%
MEKK3 PB1 HTS = MEKK3-MEK5 PB1 interaction, increase or decrease; Q99759; AID 1529; binding response (% of control), % at 10 µM; hit rate 1.4% among 290,000; bead-based flow cytometry, Alexa488-MEK5 binding to MEKK3; actives lie on both sides; 0 = blocked by unlabeled MEK5, 100 = vehicle;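 active = binding response more than 3 SD above or below the average of its plate-row segment, actives on both sides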;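 note: Alexa488 bead fluorescence after subtracting the streptavidin-only scavenger bead signal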
Of the large screens only hits and unclear results are named; the others gave an inactive call; [ ] = remark or other dose.

Cc1cc(Br)cc(Cl)c1OC(=O)c1ccncc1	MEKK2wt PB1 HTS 1.0[inhibitor], MEKK3 PB1 HTS 1.0[inhibitor]
COc1cc(N(Cc2ccccc2)Cc2ccccc2)c2ncn(C(C)C)c2c1	none (no result: MEKK2mut PB1 HTS, GSK3B inh, MEKK2wt PB1 HTS, MEKK3 PB1 HTS)
COc1ccc(C(=O)O)cc1S(=O)(=O)Nc1ccc2cn[nH]c2c1	none (no result: MEKK2mut PB1 HTS, GSK3B inh, MEKK2wt PB1 HTS, MEKK3 PB1 HTS)
Cn1c(CNC(=O)C2CCC(=O)N(CCc3cccc(F)c3)C2)nc2ccccc21 (stereo not given)	none
Cc1ccc(C(=O)N/C(=C\c2ccc(-c3ccc([N+](=O)[O-])cc3)o2)C(=O)NC2CCS(=O)(=O)C2)cc1 (stereo not given)	MEKK2wt PB1 HTS 4.0
CCOCCCNC(=O)c1cc2c(-c3ccc(Cl)cc3)nn(C)c2s1	none
O=C(CCN1C(=O)c2ccccc2S1(=O)=O)Nc1ccc(F)c([N+](=O)[O-])c1	none (no result: MEKK2mut PB1 HTS, MEKK2wt PB1 HTS, MEKK3 PB1 HTS)
Cc1oc(-c2cc(F)ccc2F)nc1CN1CCN(C)C(=O)[C@@H]1C	MEKK2wt PB1 HTS 22
Cc1cccc(NC(=O)C2CCN(C(=O)[C@@H]3Cc4ccccc4CN3)CC2)c1	none
Cc1ccc(NC(=S)NC(=O)c2ccccc2)cc1NC(=S)NC(=O)c1ccccc1	MEKK2wt PB1 HTS 2.0
Oc1ccccc1-c1nc(NCCN2CCOCC2)c2ccccc2n1	STK33 kinase inh 60
CCC(Sc1nc2ccccc2c2nc3ccccc3n12)C(=O)NCc1ccco1 (stereo not given)	none (no result: MEKK2mut PB1 HTS, MEKK2wt PB1 HTS, MEKK3 PB1 HTS)
CCOC(=O)c1cc(-c2ccccc2)n(CCC(=O)N2CCN(c3ccc(OC)cc3)CC2)c1C	MEKK2wt PB1 HTS 2.0
Nn1c(SCC(=O)NCc2ccc3c(c2)OCO3)nnc1C(F)(F)F	none (no result: MEKK2mut PB1 HTS, GSK3B inh, MEKK2wt PB1 HTS, MEKK3 PB1 HTS)
COc1ccc(C(=O)c2cc([N+](=O)[O-])ccc2N2CCCC2)cc1	MEKK3 PB1 HTS 132
O=C(c1ccc(CSc2ccccc2)cc1)N1CCN(c2ccccc2)CC1	none
CCOC(=O)c1ccc(NC(=S)NCCCN2CCOCC2)cc1	none
COc1cccc(-c2nc(NCCN3CCOCC3)c3ccccc3n2)c1O	none
Cc1ccccc1OCC(=O)Nc1c2c(nn1C(C)(C)C)CS(=O)(=O)C2	none
Fc1cccc(NC(=S)NCc2cccnc2)c1	none
O=C(CCSc1ccc(Cl)cc1)Nc1cccnc1	none
Cc1cccc(C)c1OCCCN1CCOCC1	none
O=C(NCC1CCCO1)NC12CC3CC(CC(C3)C1)C2 (stereo not given)	none
O=C(Nc1cccc(-c2cn3cccnc3n2)c1)c1ccc(Br)o1	STK33 kinase inh 32
COc1ccc(C2=NN(C(=O)CSc3ncccn3)C(c3cccc(OC)c3OC)C2)cc1 (stereo not given)	MEKK2wt PB1 HTS -7.0
COc1ccccc1/C=C/CN1CCC(n2nccc2NC(=O)CCc2ccccc2)CC1	MEKK2wt PB1 HTS 138
S=c1[nH]cc(-c2ccccc2)n1-c1ccccc1Cl	none
COc1cc(N2CCCC2)c(OC)cc1/C=C(/C#N)c1cccc(F)c1	MEKK2mut PB1 HTS 155
Cc1ccc(S(=O)(=O)Nc2cccc3ncccc23)cc1	none
Cc1c(C(=S)Nc2ccccc2)cnn1-c1ccc([N+](=O)[O-])cc1	MEKK2wt PB1 HTS 4.0
Nc1nnc(CCS(=O)(=O)c2ccc(Br)cc2)s1	none
CC(=O)c1ccccc1NC(=O)c1ccc(OCc2c(C)noc2C)cc1	none (no result: MEKK2mut PB1 HTS, GSK3B inh, MEKK2wt PB1 HTS, MEKK3 PB1 HTS)
Cc1cc2nc(-c3ccc[nH]c3=O)[nH]c2cc1C	GSK3A inh 61
O=[N+]([O-])c1ccc(N/N=C\c2ccccc2OCc2ccccc2)cc1	MEKK2wt PB1 HTS 9.0
CCN1CCN(C(=O)C(=O)c2cn(CC(=O)N3CCCCCC3)c3ccccc23)CC1	MEKK2wt PB1 HTS 56
Cc1cc2nc(-c3ccc[nH]c3=O)n(Cc3ccc(F)cc3)c2cc1C	none
CC(=O)NC(Cc1cccc(F)c1)C(=O)NC1CCN(C(=O)Nc2ccccc2)CC1 (stereo not given)	none (no result: GSK3B inh)
CC(=O)N1CCc2c(sc(NC(=O)CN3C(=O)CCC3=O)c2C(N)=O)C1	GSK3B inh -79, GSK3A inh 93
COC(=O)c1ccccc1NC(=O)C/C(C)=N/NC(=O)Cc1ccc(Cl)cc1	MEKK2wt PB1 HTS 12[inhibitor], MEKK3 PB1 HTS 6.0[inhibitor]
Cc1nn(C)cc1NC(=O)CC12CC3CC(CC(C3)C1)C2	MEKK3 PB1 HTS 141
CCOC(=O)c1nn(-c2ccccc2)c(=O)cc1SC1CCCCC1	none
